Results reported in ChEMBL document CHEMBL3120153, “Novel Quinoline-Based P2-P4 Macrocyclic Derivatives As Pan-Genotypic HCV NS3/4a Protease Inhibitors” (ACS Med Chem Lett, 2014).

Key:
NS3 protease [1] = biological target: NS3 protease (Hepatitis C virus subtype 1b, UniProt Q0ZMF1, A156V); experiment: Inhibition of Hepatitis C virus genotype 1b NS3/4A protease A156V mutant assessed as substrate cleavage using Ac-C(Eu)DDMEEAbu(COO)ASK(QSY7)-amide as substrate incubated for 30 mins prior to substrate addition by time-resolved fluorescence assay
[2] = Inhibition of Hepatitis C virus genotype 3a NS3/4A protease assessed as substrate cleavage using Ac-C(Eu)DDMEEAbu(COO)ASK(QSY7)-amide as substrate incubated for 30 mins prior to substrate addition by time-resolved fluorescence assay; parameters: species or system Hepatitis C virus subtype 3a
NS3 protease [3] = biological target: NS3 protease (Hepatitis C virus subtype 1b, UniProt Q0ZMF1, D168Y); experiment: Inhibition of Hepatitis C virus genotype 1b NS3/4A protease D168Y mutant assessed as substrate cleavage using Ac-C(Eu)DDMEEAbu(COO)ASK(QSY7)-amide as substrate incubated for 30 mins prior to substrate addition by time-resolved fluorescence assay
NS3 protease [4] = biological target: NS3 protease (Hepatitis C virus subtype 1b, UniProt Q0ZMF1, R155K); experiment: Inhibition of Hepatitis C virus genotype 1b NS3/4A protease R155K mutant assessed as substrate cleavage using Ac-C(Eu)DDMEEAbu(COO)ASK(QSY7)-amide as substrate incubated for 30 mins prior to substrate addition by time-resolved fluorescence assay
NS3 protease [5] = biological target: NS3 protease (Hepatitis C virus subtype 1b, UniProt Q0ZMF1, A156T); experiment: Inhibition of Hepatitis C virus genotype 1b NS3/4A protease A156T mutant assessed as substrate cleavage using Ac-C(Eu)DDMEEAbu(COO)ASK(QSY7)-amide as substrate incubated for 30 mins prior to substrate addition by time-resolved fluorescence assay
[6] = Inhibition of Hepatitis C virus genotype 1b NS3/4A protease assessed as substrate cleavage using Ac-C(Eu)DDMEEAbu(COO)ASK(QSY7)-amide as substrate incubated for 30 mins prior to substrate addition by time-resolved fluorescence assay; parameters: species or system Hepatitis C virus subtype 1b
[7] = AUC in rat at 5 mg/kg, po; type: ADME, organism-based; parameters: dose 5 mg/kg, route oral; conditions: plasma
Summary of the method: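 Rats were dosed orally at 5 mg/kg, with the compound given in methyl cellulose vehicle.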

Hepatitis C virus [8] = experiment: Antiviral activity against Hepatitis C virus genotype 3a infected in HuH7 cells assessed as reduction in replicon RNA level after 72 hrs by TaqMan-based RT-PCR analysis in presence of 10% FBS; type: functional, organism-based, Hepacivirus hominis; conditions: Huh-7, 72 h
Hepatitis C virus [9] = experiment: Antiviral activity against Hepatitis C virus genotype 1b infected in HuH7 cells assessed as reduction in replicon RNA level after 72 hrs by TaqMan-based RT-PCR analysis in presence of 10% FBS; type: functional, organism-based, Hepacivirus hominis; conditions: Huh-7, 72 h

| Structure (SMILES) | IC50 (NS3 protease [1]) [nM] | IC50 [2] [nM] | IC50 (NS3 protease [3]) [nM] | IC50 (NS3 protease [4]) [nM] | IC50 (NS3 protease [5]) [nM] | IC50 [6] [nM] | AUC [7] [µM·h] | EC50 (Hepatitis C virus [8]) [nM] | EC50 (Hepatitis C virus [9]) [nM] |
| --- | --- | --- | --- | --- | --- | --- | --- | --- | --- |
| C=C[C@@H]1C[C@]1(NC(=O)[C@@H]1C[C@@H]2CN1C(=O)[C@H](C1CCCCC1)NC(=O)O[C@@H]1C[C@H]1CCCCCc1c(nc3ccccc3c1OCCCNC1CC(F)(F)C1)O2)C(=O)NS(=O)(=O)C1(C)CC1 | 0.38 | 2 | 0.32 | 0.18 | 0.53 | 0.01 |  |  |  |
| C=C[C@@H]1C[C@]1(NC(=O)[C@@H]1C[C@@H]2CN1C(=O)[C@H](C1CCCCC1)NC(=O)O[C@@H]1C[C@H]1CCCCCc1c(nc3ccccc3c1OC1CCN(C(=O)OC(C)(C)C)CC1)O2)C(=O)NS(=O)(=O)C1(C)CC1 | 14.5 | 191 | 13.5 | 1.31 | 21.1 | 0.16 |  |  |  |
| C=C[C@@H]1C[C@]1(NC(=O)[C@@H]1C[C@@H]2CN1C(=O)[C@H](C1CCCCC1)NC(=O)O[C@@H]1C[C@H]1CCCCCc1c(nc3ccccc3c1OC1CCN(CC3CC3)CC1)O2)C(=O)NS(=O)(=O)C1(C)CC1 | 0.27 | 0.3 | 0.11 | 0.03 | 0.42 | 0.01 | 2.8 | 13.5 | 0.73 |
| C=C[C@@H]1C[C@]1(NC(=O)[C@@H]1C[C@@H]2CN1C(=O)[C@H](C1CCCCC1)NC(=O)O[C@@H]1C[C@H]1CCCCCc1c(nc3ccccc3c1OC1CCN(CCOC)CC1)O2)C(=O)NS(=O)(=O)C1(C)CC1 | 1.46 | 1.32 | 0.15 | 0.18 | 1.96 | 0.02 |  |  |  |
| C=C[C@@H]1C[C@]1(NC(=O)[C@@H]1C[C@@H]2CN1C(=O)[C@H](C1CCCCC1)NC(=O)O[C@@H]1C[C@H]1CCCCCc1c(nc3ccccc3c1OCCCNC1CCC1)O2)C(=O)NS(=O)(=O)C1(C)CC1 | 0.3 | 1.2 | 0.3 | 0.1 | 0.4 | 0.02 |  |  |  |
| C=C[C@@H]1C[C@]1(NC(=O)[C@@H]1C[C@@H]2CN1C(=O)[C@H](C1CCCCC1)NC(=O)O[C@@H]1C[C@H]1CCCCCc1c(nc3ccccc3c1OCCCN1CC(F)C1)O2)C(=O)NS(=O)(=O)C1(C)CC1 | 0.97 | 4.45 | 0.79 | 0.16 | 1.95 | 0.02 |  |  |  |
| C=C[C@@H]1C[C@]1(NC(=O)[C@@H]1C[C@@H]2CN1C(=O)[C@H](C1CCCCC1)NC(=O)O[C@@H]1C[C@H]1CCCCCc1c(nc3ccccc3c1OCCCN1CC(F)(F)C1)O2)C(=O)NS(=O)(=O)C1(C)CC1 | 1.3 | 7.55 | 2 | 0.5 | 3.75 | 0.03 |  |  |  |
| C=C[C@@H]1C[C@]1(NC(=O)[C@@H]1C[C@@H]2CN1C(=O)[C@H](C1CCCCC1)NC(=O)O[C@@H]1C[C@H]1CCCCCc1c(nc3ccccc3c1OCCCN1CCOCC1)O2)C(=O)NS(=O)(=O)C1(C)CC1 | 0.98 | 1.9 | 1.01 | 0.27 | 3.09 | 0.01 |  |  |  |
| C=C[C@@H]1C[C@]1(NC(=O)[C@@H]1C[C@@H]2CN1C(=O)[C@H](C1CCCCC1)NC(=O)O[C@@H]1C[C@H]1CCCCCc1c(nc3ccccc3c1OCCCN1CCN(C)CC1)O2)C(=O)NS(=O)(=O)C1(C)CC1 | 0.26 | 1.15 | 0.38 | 0.05 | 0.5 | 0.01 | 0.1 |  |  |
| C=C[C@@H]1C[C@]1(NC(=O)[C@@H]1C[C@@H]2CN1C(=O)[C@H](C(C)(C)C)NC(=O)O[C@@H]1C[C@H]1CCCCCc1c(nc3ccccc3c1O[C@H]1C[C@H]3CC[C@@H](C1)N3CC)O2)C(=O)NS(=O)(=O)C1(C)CC1 | 0.33 | 0.08 | 0.04 | 0.01 | 0.21 | 0.01 | 0.01 | 1.06 | 0.48 |
